The source of these data is ChEMBL document CHEMBL4339197, “Discovery of Imidazo[1,2-a]pyrazines and Pyrazolo[1,5-c]pyrimidines as TARP γ-8 Selective AMPAR Negative Modulators” (ACS Med Chem Lett, 2019).

For series [1], the target named is GRIA1/CACNG8 (Homo sapiens). Description: Negative allosteric modulation of recombinant human GluA1 flop isoform/TARPgamma8 expressed in HEK293 cells assessed as inhibition of glutamate-induced calcium flux at 100 uM by calcium 5/6 dye based FLIPR assay. In general terms: Calcium assays in cells follow changes in intracellular calcium, usually with a dye or a luminescent sensor.

Series [2] addresses T1, GRIA1/CACNG2 (Homo sapiens, UniProt P42261+Q9Y698). Description: Negative allosteric modulation of recombinant human GluA1 flop isoform/TARPgamma2 expressed in HEK293 cells assessed as inhibition of glutamate-induced calcium flux by calcium 5/6 dye based FLIPR assay. It is filed as cell-based. The essentials: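 FLIPR Ca2+ flux assay in HEK-293 cells transiently expressing human GluA1o co-transfected with γ-2; glutamate-induced response; reported as pIC50.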

The target in another series is GRIA1/CACNG8 (Homo sapiens, UniProt P42261+Q8WXS5). Description: Negative allosteric modulation of recombinant human GluA1 flop isoform/TARPgamma8 expressed in HEK293 cells assessed as inhibition of glutamate-induced calcium flux by calcium 5/6 dye based FLIPR assay. It is filed as cell-based. The essentials: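 FLIPR assay of glutamate-induced Ca2+ flux in HEK-293 cells expressing a human GluA1o-γ-8 fusion construct. At least three assays each run in triplicate; mean pIC50 with standard deviation.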

A short description of series [3]: Extraction ratio in rat liver microsomes at 1 uM measured after 60 mins by LC-MS/MS analysis. It is filed as ADME, Microsome. Particulars: read-out: ERH. The essentials: (§1)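 Metabolic stability in human and rat liver microsomes at 1 µM compound; reported as extraction ratio.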
A general note: Liver microsomes are vesicles of endoplasmic reticulum, rich in cytochrome P450 enzymes.

The nature of series [4]: Extraction ratio in human liver microsomes at 1 uM measured after 60 mins by LC-MS/MS analysis. In kind it is ADME, Microsome. Particulars: read-out: ERH. Put shortly:
as §1

The nature of series [5]: Apparent permeability across apical to basolateral side in MDCK-MDR1 cells at 5 uM measured after 60 mins by LC-MS/MS analysis. In kind it is ADME, cell-based, Canis lupus familiaris. Particulars: dog.
The target of a further series is Cytochrome P450 2C9 (Homo sapiens, UniProt P11712). The experiment in a line: Inhibition of CYP2C9 in human liver microsomes using diclofenac as substrate measured after 15 mins in presence of NADPH by LC-MS/MS analysis. It is filed as ADME.
Series [6] in a line: Efflux ratio of apparent permeability across basolateral to apical side over apical to basolateral side in MDCK-MDR1 cells at 5 uM measured after 60 mins by LC-MS/MS analysis. It is filed as ADME, cell-based, Canis lupus familiaris. Particulars: dog. Put shortly: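 Bidirectional permeability; efflux reported as the ratio of B-to-A over A-to-B apparent permeability.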
Series [7] deals with Mus musculus. The experiment in a line: Anticonvulsant activity in albino CF1 mouse model of 60-Hz corneal stimulation induced kindling model assessed as decrease in seizure score at 5 mg/kg/day measured 1 hr post last dose. It is filed as functional, organism-based. The essentials: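 Mouse corneal kindling model; once-daily oral dosing at 5 mg/kg/day for 5 days, seizure challenge 1 h after dosing. Rotarod test given immediately before challenge. Read-out is the fraction of animals protected (Racine score 3 or lower). N = 12-14 animals per cohort.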

In series [8] the test system is Mus musculus. Description: Ex vivo receptor occupancy at TARPgamma8 in mouse assessed as reduction in [3H]JNJ-56022486 receptor labeling at 10 mg/kg, po measured after 1 hr by autoradiography. In kind it is functional. The essentials:
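Mice given a single 10 mg/kg p.o. dose and sampled over time (n = 3 per time point, ±SEM). GluA/γ-8 receptor occupancy in hippocampus measured by ex vivo autoradiography with [3H]JNJ-56022486 radiotracer. Plasma and brain exposures also measured.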

In series [9] the test system is Mus musculus. Description: Ex vivo receptor occupancy at TARPgamma8 in po dosed mouse assessed as reduction in [3H]JNJ-56022486 receptor labeling by autoradiography. It is filed as functional. Put shortly: (§2)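 Occupancy measured by ex vivo autoradiography with [3H]JNJ-56022486. ED50 from a Hill fit of occupancy versus dose. Brain and plasma EC50 from fitting occupancy against exposure.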

For series [10], the system named is Mus musculus. The experiment in a line: Anticonvulsant activity in po dosed albino CF1 mouse model of 60-Hz corneal stimulation induced kindling model assessed as decrease of seizure score treated for 1 hr prior to 60-Hz corneal stimulation and measured after 1 hr.
Series [11] concerns Mus musculus. The experiment in a line: Ex vivo receptor occupancy at TARPgamma8 in po dosed mouse assessed as plasma concentration causing 50% reduction in [3H]JNJ-56022486 receptor labeling by autoradiography. It is filed as functional, organism-based. Put shortly:
as §2

The target of series [12] is T2, Voltage-dependent calcium channel gamma-2 subunit (Rattus norvegicus, UniProt Q71RJ2).
T2 sequence (Q71RJ2 whole entry): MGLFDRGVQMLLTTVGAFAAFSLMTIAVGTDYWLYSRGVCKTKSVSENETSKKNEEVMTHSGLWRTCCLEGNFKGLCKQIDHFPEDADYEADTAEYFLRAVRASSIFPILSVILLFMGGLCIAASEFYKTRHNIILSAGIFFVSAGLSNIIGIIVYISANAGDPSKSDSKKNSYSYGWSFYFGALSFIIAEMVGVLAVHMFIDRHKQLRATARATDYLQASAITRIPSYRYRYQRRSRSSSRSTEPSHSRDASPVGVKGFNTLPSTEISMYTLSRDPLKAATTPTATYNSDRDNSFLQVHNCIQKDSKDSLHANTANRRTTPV
Description: Negative allosteric modulation of TARPgamma2 in rat cerebellar purkinje neurons assessed as inhibition of glutamate-induced current at 10 uM at -60 mV holding potential measured at 5 secs interval for 50 to 60 secs by patch-clamp electrophysiology method. A general note: In patch-clamp work, channel activity is measured electrically.

In series [13] the target is T3, Voltage-dependent calcium channel gamma-8 subunit (Rattus norvegicus) (UniProt Q8VHW5).
T3 sequence (whole entry): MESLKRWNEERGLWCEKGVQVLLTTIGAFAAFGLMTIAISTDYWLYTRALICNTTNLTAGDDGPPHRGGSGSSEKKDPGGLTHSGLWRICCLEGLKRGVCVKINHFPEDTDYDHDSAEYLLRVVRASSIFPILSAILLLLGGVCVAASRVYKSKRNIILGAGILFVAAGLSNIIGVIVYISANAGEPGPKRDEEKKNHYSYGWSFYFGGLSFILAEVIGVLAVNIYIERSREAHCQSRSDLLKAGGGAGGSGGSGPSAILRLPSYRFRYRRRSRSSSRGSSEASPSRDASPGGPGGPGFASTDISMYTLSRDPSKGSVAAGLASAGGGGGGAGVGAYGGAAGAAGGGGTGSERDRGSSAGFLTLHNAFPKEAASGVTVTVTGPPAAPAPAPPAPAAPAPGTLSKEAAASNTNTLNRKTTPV
The experiment in a line: Negative allosteric modulation of TARPgamma8 in rat hippocampal neurons assessed as inhibition of glutamate-induced current at 10 uM at -60 mV holding potential by patch-clamp electrophysiology method.

For series [14], the target named is T1, GRIA1/CACNG2. Description: Negative allosteric modulation of recombinant human GluA1 flop isoform/TARPgamma2 expressed in HEK293 cells assessed as inhibition of glutamate-induced calcium flux at 100 uM by calcium 5/6 dye based FLIPR assay. It is filed as cell-based. Particulars: hek293, 100 µM. The essentials: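 Counterscreen of FLIPR Ca2+ flux in HEK-293 cells co-transfected with human GluA1o and γ-2, tested up to 100 µM.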

Series [15] has as its target T3, Voltage-dependent calcium channel gamma-8 subunit (Rattus norvegicus). The experiment in a line: Negative allosteric modulation of TARPgamma8 in rat hippocampal neurons assessed as inhibition of glutamate-induced current at 10 uM at -60 mV holding potential measured at 5 secs interval for 50 to 60 secs by patch-clamp electrophysiology method relative to control.

Values after ≈ are worked out from the molar mass of the structure shown. Active and inactive are the calls of the source. The rule behind the calls is not given here. Where only a bound is given, the exact number is not on record here.

T1 sequence (P42261 whole entry, canonical isoform): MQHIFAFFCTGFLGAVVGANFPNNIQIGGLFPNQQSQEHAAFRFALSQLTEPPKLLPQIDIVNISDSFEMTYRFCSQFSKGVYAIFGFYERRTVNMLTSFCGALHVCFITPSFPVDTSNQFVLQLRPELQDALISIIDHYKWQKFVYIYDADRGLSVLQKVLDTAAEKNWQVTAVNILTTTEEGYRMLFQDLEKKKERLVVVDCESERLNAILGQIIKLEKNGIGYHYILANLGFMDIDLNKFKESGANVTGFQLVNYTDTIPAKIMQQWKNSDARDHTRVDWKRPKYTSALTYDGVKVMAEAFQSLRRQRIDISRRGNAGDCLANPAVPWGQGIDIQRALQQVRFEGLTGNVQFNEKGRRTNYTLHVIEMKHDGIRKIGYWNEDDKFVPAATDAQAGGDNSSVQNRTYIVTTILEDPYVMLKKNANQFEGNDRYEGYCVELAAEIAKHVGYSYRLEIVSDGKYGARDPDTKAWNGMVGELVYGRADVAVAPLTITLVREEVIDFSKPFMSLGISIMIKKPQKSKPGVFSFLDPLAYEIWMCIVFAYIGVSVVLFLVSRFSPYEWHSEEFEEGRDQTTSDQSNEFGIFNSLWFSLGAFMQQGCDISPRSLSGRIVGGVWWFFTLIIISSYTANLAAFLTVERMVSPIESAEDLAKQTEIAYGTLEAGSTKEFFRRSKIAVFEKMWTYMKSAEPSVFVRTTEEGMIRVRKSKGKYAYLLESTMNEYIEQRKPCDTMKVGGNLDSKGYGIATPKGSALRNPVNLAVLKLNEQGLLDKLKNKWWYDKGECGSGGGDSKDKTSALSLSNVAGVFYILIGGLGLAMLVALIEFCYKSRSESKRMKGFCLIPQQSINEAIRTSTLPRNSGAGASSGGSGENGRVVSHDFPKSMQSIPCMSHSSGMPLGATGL
T1 sequence (Q9Y698 whole entry, canonical isoform): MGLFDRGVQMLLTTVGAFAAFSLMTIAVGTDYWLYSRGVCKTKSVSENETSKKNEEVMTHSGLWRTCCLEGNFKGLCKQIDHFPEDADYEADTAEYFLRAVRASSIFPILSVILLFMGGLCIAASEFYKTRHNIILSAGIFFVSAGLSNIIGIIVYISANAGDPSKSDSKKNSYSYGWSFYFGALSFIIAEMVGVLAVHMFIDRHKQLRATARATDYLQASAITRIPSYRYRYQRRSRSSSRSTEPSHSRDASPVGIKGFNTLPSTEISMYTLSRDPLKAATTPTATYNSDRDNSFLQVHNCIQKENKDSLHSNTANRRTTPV
Sequence of GRIA1/CACNG8 (P42261 whole entry, the tested form may be a part, canonical isoform): as the sequence (P42261 whole entry, canonical isoform) above
Sequence of GRIA1/CACNG8 (Q8WXS5 whole entry, the tested form may be a part, canonical isoform): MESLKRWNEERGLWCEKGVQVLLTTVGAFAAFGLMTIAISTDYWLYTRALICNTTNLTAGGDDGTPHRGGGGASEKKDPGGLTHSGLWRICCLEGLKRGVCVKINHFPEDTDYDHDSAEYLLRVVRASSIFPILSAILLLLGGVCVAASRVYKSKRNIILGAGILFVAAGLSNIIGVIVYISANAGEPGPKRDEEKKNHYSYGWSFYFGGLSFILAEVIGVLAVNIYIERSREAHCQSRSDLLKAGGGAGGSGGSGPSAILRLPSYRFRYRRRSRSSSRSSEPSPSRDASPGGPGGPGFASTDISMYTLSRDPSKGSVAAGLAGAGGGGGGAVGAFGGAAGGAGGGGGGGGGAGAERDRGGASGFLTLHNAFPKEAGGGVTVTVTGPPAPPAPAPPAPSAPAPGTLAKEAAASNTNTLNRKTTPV
Sequence of Cytochrome P450 2C9 (P11712 whole entry): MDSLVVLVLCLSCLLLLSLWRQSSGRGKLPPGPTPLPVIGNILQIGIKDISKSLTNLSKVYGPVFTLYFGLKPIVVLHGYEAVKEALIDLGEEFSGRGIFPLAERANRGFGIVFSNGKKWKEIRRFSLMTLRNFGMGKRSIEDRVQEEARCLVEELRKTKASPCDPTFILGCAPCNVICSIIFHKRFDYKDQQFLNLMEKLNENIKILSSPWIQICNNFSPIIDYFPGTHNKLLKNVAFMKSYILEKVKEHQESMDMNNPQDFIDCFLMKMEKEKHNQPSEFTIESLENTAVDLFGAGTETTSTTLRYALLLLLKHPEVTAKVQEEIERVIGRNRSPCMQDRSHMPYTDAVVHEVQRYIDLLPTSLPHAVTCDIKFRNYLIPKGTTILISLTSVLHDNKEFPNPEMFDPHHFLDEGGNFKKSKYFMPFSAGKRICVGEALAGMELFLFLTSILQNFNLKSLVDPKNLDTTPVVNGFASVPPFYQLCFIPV

For the molecule `O=C1Cc2cc(-c3c(-c4ccc(F)cc4)nn4c(N5CCOCC5)nccc34)ccc2N1`, in [1] (read-out: pIC50 (converted)), the IC50 was 0.501 nM.

Consider `Oc1ccc(-n2c(-c3ccc(F)cc3)nc3ccccc32)cc1`, for which the IC50 on GRIA1/CACNG2 [2] is 1260 nM; on GRIA1/CACNG8, 200 nM.

By Papp A→B is commonly meant the apparent permeability from the apical to the basolateral side of a cell layer. `O=C1Cc2cc(-c3c(-c4ccc(F)cc4)nn4c(N5CCC(F)CC5)nccc34)ccc2N1`: the hepatic extraction ratio at 1 h, 1 µM in [3] and in [4] was 0.6 throughout. For the same molecule, the IC50 in [1] (read-out: pIC50 (converted)) is 5.01 nM. Moreover, the Papp A→B at 1 h, 5 µM in series [5] was 1.2 ×10⁻⁶ cm/s.

As for `COc1ccc(-c2c(-c3ccc(F)cc3)nc3c(N4CCOCC4)nccn23)cc1`, the IC50 in [1] (read-out: pIC50 (converted)) is 501 nM.

With `O=C1Cc2cc(-c3c(-c4ccc(F)cc4)nc4c(N5CCC(F)CC5)nccn34)ccc2N1`, the IC50 in series [1] (read-out: IC50) came out at 0.1 nM.

Take `O=C1CN(c2nccc3c(-c4ccc5c(c4)CC(=O)N5)c(-c4ccc(F)cc4)nn23)CCN1`: the IC50 in series [1] (read-out: pIC50 (converted)) was 5.01 nM.

Turning to `O=C1CN(c2nccn3c(-c4ccc5c(c4)CC(=O)N5)c(-c4ccc(F)cc4)nc23)CCN1`, in series [1] (read-out: pIC50 (converted)), the IC50 is 0.501 nM.

Consider `O=C1Cc2cc(-c3c(-c4ccc(F)cc4)nc4c(N5CCC(O)CC5)nccn34)ccc2N1`, for which the IC50 in series [1] (read-out: pIC50 (converted)) is 0.398 nM.

As to `CC(=O)Nc1ccc(-c2c(-c3ccc(F)cc3)nc3c(N4CCOCC4)nccn23)cc1`, the IC50 in [1] (read-out: pIC50 (converted)) is more than 10000 nM.

In the case of `CC(=O)N1CCN(c2nccn3c(-c4ccc5c(c4)CC(=O)N5)c(-c4ccc(F)cc4)nc23)CC1`, the IC50 in series [1] (read-out: pIC50 (converted)) is 0.398 nM.

Regarding `Fc1ccc(-c2nc3c(N4CCOCC4)nccn3c2-c2ccc3[nH]ncc3c2)cc1`, the IC50 in [1] (read-out: pIC50 (converted)) is 0.631 nM; on Cytochrome P450 2C9 it was 500 nM.

`Nc1ccc(-c2c(-c3ccc(F)cc3)nc3c(N4CCOCC4)nccn23)cc1`: the IC50 in [1] (read-out: pIC50 (converted)) is 63.1 nM.

For the molecule `Oc1ccc(-c2c(-c3ccc(Cl)cc3)nc3c(N4CCOCC4)nccn23)cc1`, the IC50 in [1] (read-out: pIC50 (converted)) is 10 nM.

With `Oc1ccc(-c2c(-c3ccc(F)cc3)nc3c(N4CCOCC4)nccn23)cc1`, the IC50 in [1] (read-out: pIC50 (converted)) was 12.6 nM.

As usually defined, the efflux ratio is a quotient of directional permeabilities that is used to spot active efflux. Consider `CC(=O)N1CCN(c2nccc3c(-c4ccc5c(c4)CC(=O)N5)c(-c4ccc(F)cc4)nn23)CC1`, for which the hepatic extraction ratio at 1 h, 1 µM in series [3] came out at 0.5; in [4], 0.6. For the same molecule, in series [1] (read-out: pIC50 (converted)), the IC50 is 0.251 nM. For the same molecule, in series [6], the efflux ratio at 1 h, 5 µM amounted to 34. Further, the Papp A→B at 1 h, 5 µM in [5] turned out to be 2.1 ×10⁻⁶ cm/s.

One may read the ED50 as the midpoint of the dose-response relation. As a reminder, the EC50 is the midpoint of the concentration-response curve. For `O=C1Cc2cc(-c3c(-c4ccc(F)cc4)nn4c(N5CCC(O)CC5)nccc34)ccc2N1`, the result in the series on Mus musculus [7] was Active. For the same molecule, the Occ with Mus musculus [8] is more than 90%. Besides, the results for the ED50 with Mus musculus [9] and with Mus musculus [10] were 2.9 mg/kg and 1.3 mg/kg, respectively. Moreover, the EC50 in the series on Mus musculus [11] was found to be 0.362 µg/mL (≈ 0.816 µM).

For orientation: inhibition means the percentage by which the read-out fell short of the control. On to `COCCn1cc(-c2c(-c3ccc(Cl)cc3)nc3c(N4CCOCC4)nccn23)cn1`, for which the results for the IC50 on GRIA1/CACNG2 [2] and at GRIA1/CACNG8 were more than 10000 nM and 126 nM, respectively. The “inhibition (INH)” value (in series [12]; on GRIA1/CACNG2 [14]) was “Not Active” throughout. The results for the inhibition entry in series [13] and in [15] were “Dose-dependent effect” and 50%, respectively.
